≈ marks a conversion by molar mass, not a printed value.
Assays:
Assay type in all cases: functional
Klebsiella pneumoniae [1] = experiment: Antimicrobial activity against Klebsiella pneumoniae expressing beta-lactamase SHV by Etest based on multiple determinants
Procedure, shortened: (§1)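 Clinical isolates from tigecycline phase 3 trials were received as frozen primary cultures. Repeat isolates from one patient were riboprinted, and only the first of identical strains was kept. β-lactamase genes were assigned by PCR against control strains, plus isoelectric focusing. ESBL confirmation used Etest ESBL strips carrying ceftazidime or cefotaxime with clavulanic acid, read per the manufacturer's instructions.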

Escherichia coli [2] = experiment: Antimicrobial activity against Escherichia coli expressing beta-lactamase CTX by Etest based on multiple determinants
Procedure, shortened: (§2)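 Clinical isolates from tigecycline phase 3 trials were received as frozen primary cultures. Serial isolates from one patient were riboprinted, and only the first of identical strains was kept. β-Lactamase genes were assigned by PCR. ESBL confirmation used Etest ESBL strips carrying ceftazidime or cefotaxime, alone and combined with clavulanic acid, following the strip maker's instructions.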

Escherichia coli [3] = experiment: Antimicrobial activity against Escherichia coli expressing beta-lactamase AmpC and extended-spectrum beta-lactamase by Etest; procedure, shortened: as §2
Klebsiella pneumoniae [4] = experiment: Antimicrobial activity against Klebsiella pneumoniae expressing beta-lactamase SHV and CTX by Etest; procedure, shortened: as §1
Escherichia coli [5] = experiment: Antimicrobial activity against Escherichia coli expressing beta-lactamase AmpC by Etest; procedure, shortened: as §2
Klebsiella pneumoniae [6] = experiment: Antimicrobial activity against Klebsiella pneumoniae extended-spectrum beta-lactamase producing isolate by Etest; procedure, shortened: as §1
Klebsiella pneumoniae [7] = experiment: Antimicrobial activity against Klebsiella pneumoniae expressing beta-lactamase SHV by Etest based on single determinant; procedure, shortened: as §1
Escherichia coli [8] = experiment: Antimicrobial activity against Escherichia coli expressing beta-lactamase CTX by Etest based on single determinant; procedure, shortened: as §2
Klebsiella pneumoniae [9] = experiment: Antimicrobial activity against Klebsiella pneumoniae expressing beta-lactamase CTX by Etest based on single determinant; procedure, shortened: as §1
Klebsiella pneumoniae [10] = experiment: Antimicrobial activity against Klebsiella pneumoniae expressing beta-lactamase DHA by Etest; procedure, shortened: as §2
Escherichia coli [11] = experiment: Antimicrobial activity against Escherichia coli extended-spectrum beta-lactamase producing isolate by Etest; procedure, shortened: as §2
Klebsiella pneumoniae [12] = experiment: Antimicrobial activity against Klebsiella pneumoniae expressing beta-lactamase CTX by Etest based on multiple determinants; procedure, shortened: as §1
Proteus mirabilis [13] = experiment: Antimicrobial activity against Proteus mirabilis expressing extended-spectrum beta-lactamase by Etest based on single determinant; procedure, shortened: as §1
Proteus mirabilis [14] = experiment: Antimicrobial activity against Proteus mirabilis extended-spectrum beta-lactamase producing isolate by Etest; procedure, shortened: as §1
Proteus mirabilis [15] = experiment: Antimicrobial activity against Proteus mirabilis expressing beta-lactamase AmpC by Etest; procedure, shortened: as §1
Escherichia coli [16] = experiment: Antimicrobial activity against Escherichia coli expressing beta-lactamase CTX and SHV by Etest; procedure, shortened: as §2
Proteus mirabilis [17] = experiment: Antimicrobial activity against Proteus mirabilis expressing extended-spectrum beta-lactamase by Etest based on multiple determinants; procedure, shortened: as §1
Klebsiella pneumoniae [18] = experiment: Antimicrobial activity against Klebsiella pneumoniae expressing extended-spectrum beta-lactamase and beta-lactamase AmpC by Etest; procedure, shortened: as §2

Structure (SMILES)	MIC (Klebsiella pneumoniae [1])	MIC50 (Escherichia coli [2])	MIC90 (Escherichia coli [2])	MIC50 (Escherichia coli [3])	MIC90 (Escherichia coli [3])	MIC50 (Klebsiella pneumoniae [4])	MIC90 (Klebsiella pneumoniae [4])	MIC50 (Klebsiella pneumoniae [6])	MIC90 (Klebsiella pneumoniae [6])	MIC50 (Klebsiella pneumoniae [7])	MIC90 (Klebsiella pneumoniae [7])	MIC50 (Escherichia coli [8])	MIC90 (Escherichia coli [8])	MIC50 (Klebsiella pneumoniae [9])	MIC90 (Klebsiella pneumoniae [9])	MIC50 (Escherichia coli [11])	MIC90 (Escherichia coli [11])	MIC50 (Klebsiella pneumoniae [12])	MIC90 (Klebsiella pneumoniae [12])	MIC (Proteus mirabilis [13])	further results
C[C@@H](O)[C@H]1C(=O)N2C(C(=O)O)=C(SCCNC=N)C[C@H]12 [IMIPENEM ANHYDROUS]	0.12 µg/mL (≈ 0.401 µM)	≤ 0.12 µg/mL	0.25 µg/mL (≈ 0.835 µM)	0.25 µg/mL (≈ 0.835 µM)	0.5 µg/mL (≈ 1.67 µM)	0.25 µg/mL (≈ 0.835 µM)	0.5 µg/mL (≈ 1.67 µM)	0.25 µg/mL (≈ 0.835 µM)	1 µg/mL (≈ 3.34 µM)	0.25 µg/mL (≈ 0.835 µM)	1 µg/mL (≈ 3.34 µM)	≤ 0.12 µg/mL	0.25 µg/mL (≈ 0.835 µM)	0.25 µg/mL (≈ 0.835 µM)	0.5 µg/mL (≈ 1.67 µM)	≤ 0.12 µg/mL	0.25 µg/mL (≈ 0.835 µM)	0.25 µg/mL (≈ 0.835 µM)	0.5 µg/mL (≈ 1.67 µM)	0.5 µg/mL (≈ 1.67 µM)	MIC (Escherichia coli [5]): 0.12 µg/mL (≈ 0.401 µM); MIC (Klebsiella pneumoniae [10]): 0.5 µg/mL (≈ 1.67 µM); MIC50 (Proteus mirabilis [14]): 2 µg/mL (≈ 6.68 µM); MIC90 (Proteus mirabilis [14]): 4 µg/mL (≈ 13.4 µM); MIC (Proteus mirabilis [15]): 1 µg/mL (≈ 3.34 µM); MIC50 (Escherichia coli [16]): ≤ 0.12 µg/mL; MIC90 (Escherichia coli [16]): 0.25 µg/mL (≈ 0.835 µM); MIC (Proteus mirabilis [17]): 2 µg/mL (≈ 6.68 µM); MIC (Klebsiella pneumoniae [18]): 0.06 µg/mL (≈ 0.2 µM)
C[C@H]1COc2c(N3CCN(C)CC3)c(F)cc3c(=O)c(C(=O)O)cn1c23.C[C@H]1COc2c(N3CCN(C)CC3)c(F)cc3c(=O)c(C(=O)O)cn1c23.O [LEVOFLOXACIN]	0.12 µg/mL	> 16 µg/mL	> 16 µg/mL	16 µg/mL	> 16 µg/mL	0.5 µg/mL	> 16 µg/mL	2 µg/mL	> 16 µg/mL	0.5 µg/mL	16 µg/mL	16 µg/mL	> 16 µg/mL	4 µg/mL	> 16 µg/mL	16 µg/mL	> 16 µg/mL	4 µg/mL	16 µg/mL	0.12 µg/mL	MIC50 (Proteus mirabilis [14]): 8 µg/mL; MIC90 (Proteus mirabilis [14]): > 16 µg/mL; MIC (Proteus mirabilis [15]): 4 µg/mL; MIC50 (Escherichia coli [16]): 16 µg/mL; MIC90 (Escherichia coli [16]): > 16 µg/mL; MIC (Proteus mirabilis [17]): 2 µg/mL; MIC (Klebsiella pneumoniae [18]): 2 µg/mL

Source: ChEMBL document CHEMBL1629612, “Characterization and sequence analysis of extended-spectrum-{beta}-lactamase-encoding genes from Escherichia coli, Klebsiella pneumoniae, and Proteus mirabilis isolates collected during tigecycline phase 3 clinical trials” (2009)
